Measurements: PMC7312786 (Biochemistry, 2018)
pEC50, pIC50: −log10 of the molar value.

Tests used:
hpol β = hpol β (Homo sapiens, UniProt P06746); assay: Fluorescence-based pol activity assay, hpol β; type: biochemical; conditions: 20 μM PNR-7-02
hpol η = molecular target: T1, hpol η (Homo sapiens, UniProt Q9Y253); assay: Steady-state kinetic analysis of hpol η activity; type: biochemical
T1 sequence (Q9Y253 1-437): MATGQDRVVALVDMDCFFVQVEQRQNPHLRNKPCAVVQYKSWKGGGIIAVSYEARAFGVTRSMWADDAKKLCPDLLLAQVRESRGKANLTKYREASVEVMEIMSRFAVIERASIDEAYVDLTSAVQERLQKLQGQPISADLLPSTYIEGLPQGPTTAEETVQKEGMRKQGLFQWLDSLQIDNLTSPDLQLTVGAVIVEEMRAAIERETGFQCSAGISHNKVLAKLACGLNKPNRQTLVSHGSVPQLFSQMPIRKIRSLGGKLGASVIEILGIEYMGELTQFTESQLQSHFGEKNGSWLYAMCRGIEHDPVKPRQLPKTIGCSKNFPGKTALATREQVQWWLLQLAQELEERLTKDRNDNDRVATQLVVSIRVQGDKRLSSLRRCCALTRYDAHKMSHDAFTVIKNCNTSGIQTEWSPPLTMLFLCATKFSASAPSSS

OVCAR3 cells = assay: Combined treatment of OVCAR3 cells with CDDP and PNR-7-02; type: cell-based, human
hpol ι = molecular target: T2, hpol ι (Homo sapiens, UniProt Q9UNA4); assay: Gel-based pol extension assay, hpol ι; type: biochemical; conditions: relative to hpol η / hRev1
T2 sequence (Q9UNA4 1-446): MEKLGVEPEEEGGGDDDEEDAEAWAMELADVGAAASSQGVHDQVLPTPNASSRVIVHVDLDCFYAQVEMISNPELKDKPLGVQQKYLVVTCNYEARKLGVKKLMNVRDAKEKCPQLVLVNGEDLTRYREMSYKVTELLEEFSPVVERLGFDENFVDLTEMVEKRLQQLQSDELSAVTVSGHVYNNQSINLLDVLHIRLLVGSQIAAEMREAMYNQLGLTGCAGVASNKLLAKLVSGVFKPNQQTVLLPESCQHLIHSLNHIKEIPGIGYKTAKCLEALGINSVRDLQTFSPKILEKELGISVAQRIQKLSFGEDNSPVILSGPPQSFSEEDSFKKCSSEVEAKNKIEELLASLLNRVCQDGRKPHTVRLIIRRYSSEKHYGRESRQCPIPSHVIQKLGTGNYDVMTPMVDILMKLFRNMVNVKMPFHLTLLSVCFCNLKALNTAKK
Procedure, shortened: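 Gel extension assay with hpol ι core (residues 1–446) or hpol κ core (residues 19–526). Enzyme 2 nM preincubated 5 min with increasing test compound in 50 mM HEPES pH 7.5, 50 mM NaCl, 1 mM DTT, 0.1 mg/mL BSA, 10% glycerol. Started at 37 °C with 200 nM FAM-labeled 13/18-mer primer–template, 10 μM each dNTP, 5 mM MgCl₂. Quench: 20 mM EDTA/95% formamide, 95 °C. Triplicate; IC50 mean ± SD.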

[1] = system: hpol η-deficient HAP-1 cells; assay: Cell viability; type: cell-based, human
Procedure, shortened: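 HAP-1 parental or CRISPR hpol η-null cells in IMDM with 10% FBS and 1% antibiotic/antimycotic, passage 8–10, seeded 5000 cells/well. Next day: CDDP 0–100 μM alone or with 0.1 or 1 μM test compound, 48 h. Cells washed twice in DPBS, then 2 μM Calcein-AM for 30 min at 25 °C; fluorescence ex 490/em 520 nm. Viability as % of untreated. […] Combination index by Chou–Talalay.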

hpol λ = molecular target: T3, hpol λ (Homo sapiens, UniProt Q9UGP5); assay: Fluorescence-based pol activity assay, hpol λ; type: biochemical
T3 sequence (Q9UGP5 251-575 limits assumed): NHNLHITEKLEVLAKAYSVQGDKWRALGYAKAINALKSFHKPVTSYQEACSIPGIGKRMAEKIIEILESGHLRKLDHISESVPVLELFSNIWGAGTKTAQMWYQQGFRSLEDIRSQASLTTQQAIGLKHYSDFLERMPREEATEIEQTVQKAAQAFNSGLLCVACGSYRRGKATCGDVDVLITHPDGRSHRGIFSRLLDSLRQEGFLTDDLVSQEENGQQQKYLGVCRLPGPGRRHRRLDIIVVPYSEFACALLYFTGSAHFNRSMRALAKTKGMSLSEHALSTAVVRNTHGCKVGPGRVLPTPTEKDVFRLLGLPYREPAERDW

hpol θ = molecular target: T4, hpol θ (Homo sapiens, UniProt O75417); assay: Fluorescence-based pol activity assay, hpol θ; type: biochemical; conditions: 20 μM PNR-7-02; mean (±SD)
T4 sequence (O75417 1792-2590): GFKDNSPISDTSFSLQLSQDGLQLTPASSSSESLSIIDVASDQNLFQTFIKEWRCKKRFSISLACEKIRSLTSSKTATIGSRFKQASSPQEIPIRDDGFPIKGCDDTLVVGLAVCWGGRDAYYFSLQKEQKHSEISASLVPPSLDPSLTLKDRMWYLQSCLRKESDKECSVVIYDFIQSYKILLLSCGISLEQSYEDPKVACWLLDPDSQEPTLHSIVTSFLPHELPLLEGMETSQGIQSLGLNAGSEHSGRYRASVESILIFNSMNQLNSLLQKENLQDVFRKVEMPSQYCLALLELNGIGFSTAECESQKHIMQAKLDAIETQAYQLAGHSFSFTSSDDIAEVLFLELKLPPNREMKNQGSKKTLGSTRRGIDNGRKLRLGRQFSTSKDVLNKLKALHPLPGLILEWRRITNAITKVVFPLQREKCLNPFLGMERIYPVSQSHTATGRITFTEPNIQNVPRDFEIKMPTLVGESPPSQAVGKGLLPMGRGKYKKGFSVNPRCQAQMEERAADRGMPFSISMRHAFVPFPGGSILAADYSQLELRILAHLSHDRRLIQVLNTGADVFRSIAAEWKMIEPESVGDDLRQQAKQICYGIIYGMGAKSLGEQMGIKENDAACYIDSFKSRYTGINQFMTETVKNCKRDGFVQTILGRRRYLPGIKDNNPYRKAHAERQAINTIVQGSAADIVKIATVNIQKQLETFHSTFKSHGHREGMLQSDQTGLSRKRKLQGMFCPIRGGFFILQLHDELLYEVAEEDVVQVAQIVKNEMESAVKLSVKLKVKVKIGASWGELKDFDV

O=C1NC(=S)NC(=O)C1=Cc1cn(Cc2ccc3ccccc3c2)c2ccc(Cl)cc12 [PNR-7-02, 5-((5-chloro-1-(naphthalen-2-ylmethyl)-1H-indol-3-yl)methylene)-2-thioxodihydropyrimidine-4,6-(1H,5H)-dione]
Effect on hpol β (hpol β): no effect
Pol activity relative to DMSO control, hpol β (hpol β; mean (±SD)): 103 (±8) %
Effect on KM,dTTP of hpol η (hpol η; 0–9 μM PNR-7-02): nonlinear increase
Effect on kcat of hpol η (hpol η; PNR-7-02 near or below the IC50): no change
Combination index (CI) with CDDP (OVCAR3 cells): 0.4
Increase in IC50 against hpol η (so in the source); first of 'hpols η and κ') (hpol ι): ~3 fold
Effect of adding PNR-7-02 on toxicity of CDDP ([1]; hpol η-deficient cells): does not have a notable effect
Combination index with CDDP ([1]; hpol η-deficient cells, 0.1 μM PNR-7-02): 1.02
Combination index with CDDP ([1]; hpol η-deficient cells, 1 μM PNR-7-02): 0.90
pEC50 ([1]; read-out: EC50, cell viability, PNR-7-02 alone, hpol η-deficient HAP-1, 48 h): 5.25
Effect on catalysis by hpol λ (hpol λ; 20 μM PNR-7-02): strongly inhibited
Pol activity relative to DMSO control, hpol λ (hpol λ; 20 μM PNR-7-02, mean (±SD)): 5.9 (±2.1) %
pIC50 (hpol λ; read-out: IC50, hpol λ, best-fit value and 95% confidence interval, three replicates): 5.10
Pol activity relative to DMSO control, hpol θ (hpol θ): 86 (±1) %
